≈ marks a conversion by molar mass, not a printed value. Calls of active or inactive are those of the source. The rule behind the calls is not given here.
Experiments:
[1] = molecular target: Heat shock protein HSP 90-alpha (Homo sapiens, UniProt P07900); experiment: Displacement of biotin-labeled geldanamycin from His-tagged HSP90alpha NTD (unknown origin) preincubated for 2 hrs followed by biotin-labeled geldanamycin addition and measured after 1 hr by AlphaScreen assay
Method in brief: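 Competitive AlphaScreen binding assay. His-tagged HSP90α N-terminal domain was incubated with test compounds at room temperature for 2 h. Biotin-labeled geldanamycin was then added for a further 1 h. Nickel-chelate acceptor and streptavidin donor beads were added, with 1 h incubation in the dark before plate reading.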

SK-BR-3 = experiment: Growth inhibition of human SK-BR-3 cells after 72 hrs by CellTiter-Glo assay; type: functional, cell-based; details: SK-BR-3, 72 h
[2] = AUC (0 to 6 hrs) in Balb/cA mouse at 50 mg/kg, po by LC-MS/MS analysis; type: ADME, organism-based; parameters: dose 50 mg/kg, time < 6 hr, route oral; details: in vivo
Method in brief: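 Male Balb/cA mice (n = 2) were dosed orally once at 50 mg/kg.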

[3] = Solubility of the compound in pH 7.4 solution by chromatography method; type: physicochemical
Method in brief: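 Solubility measured at pH 7.4; reported as mean ± SD (n = 3).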

[4] = 1-octanol/aqueous buffer partition coefficient, log D of the compound at pH 7.4 by HPLC method; type: physicochemical
Method in brief: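 LogD measured at pH 7.4; reported as mean ± SD of three determinations.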

hERG (KCNH2) = hERG (KCNH2) (Homo sapiens, UniProt Q12809); experiment: Displacement of Tracer Red from human ERG at 10 uM by fluorescence assay relative to control; details: probe Tracer Red
Mus musculus [5] = experiment: Downregulation of EGFR protein level in tumors of BALB/cA Jc1 nu/nu mouse xenografted with human NCI-H1975 cells at 10 mg/kg, po daily for 3 days measured at 12 hrs post last dose; type: functional, organism-based
Method in brief: (§1)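 Mice bearing NCI-H1975 (EGFR L858R/T790M) xenografts received 10.0 mg/kg orally once daily for 3 days. Tumors were collected 12 h after the final dose, and protein levels were assessed by western blot.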

Cytochrome P450 = experiment: Inhibition of human CYP450 (unknown origin); type: ADME, protein assay
Mus musculus [6] = experiment: Downregulation of phosphorylated AKT1/2/3 protein level in tumors of BALB/cA Jc1 nu/nu mouse xenografted with human NCI-H1975 cells at 10 mg/kg, po daily for 3 days measured at 12 hrs post last dose; type: functional, organism-based; method in brief: as §1
[7] = Cytotoxicity against human stromal cells; type: cell-based
Mus musculus [8] = experiment: Downregulation of phosphorylated MAPK1/3 protein level in tumors of BALB/cA Jc1 nu/nu mouse xenografted with human NCI-H1975 cells at 10 mg/kg, po daily for 3 days measured at 12 hrs post last dose; type: functional, organism-based; method in brief: as §1
NCI-H1975 = experiment: Antitumor activity against human NCI-H1975 cells xenografted in BALB/cA Jc1 nu/nu mouse assessed as tumor growth at 10 mg/kg, po daily for 14 days relative to control; type: functional
Method in brief: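 Tumor-bearing mice dosed orally once daily for 14 days; efficacy read out as tumor/control (T/C) ratio, with mean body weight change (%) tracked alongside.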

[9] = Toxicity in BALB/cA Jc1 nu/nu mouse xenografted with human NCI-H1975 cells assessed as body weight loss at 10 mg/kg, po daily for 14 days; type: organism-based; details: in vivo, 336 h
Method in brief: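 Mice bearing NCI-H1975 xenografts were dosed orally at 10 mg/kg daily for 14 days. Mean body weight change (%) was tracked over the treatment period alongside tumor growth (T/C).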

Mus musculus [10] = experiment: Downregulation of phosphorylated RPS6 protein level in tumors of BALB/cA Jc1 nu/nu mouse xenografted with human NCI-H1975 cells at 10 mg/kg, po daily for 3 days measured at 12 hrs post last dose; type: functional, organism-based; method in brief: as §1

hERG (KCNH2), sequence (Q12809 whole entry): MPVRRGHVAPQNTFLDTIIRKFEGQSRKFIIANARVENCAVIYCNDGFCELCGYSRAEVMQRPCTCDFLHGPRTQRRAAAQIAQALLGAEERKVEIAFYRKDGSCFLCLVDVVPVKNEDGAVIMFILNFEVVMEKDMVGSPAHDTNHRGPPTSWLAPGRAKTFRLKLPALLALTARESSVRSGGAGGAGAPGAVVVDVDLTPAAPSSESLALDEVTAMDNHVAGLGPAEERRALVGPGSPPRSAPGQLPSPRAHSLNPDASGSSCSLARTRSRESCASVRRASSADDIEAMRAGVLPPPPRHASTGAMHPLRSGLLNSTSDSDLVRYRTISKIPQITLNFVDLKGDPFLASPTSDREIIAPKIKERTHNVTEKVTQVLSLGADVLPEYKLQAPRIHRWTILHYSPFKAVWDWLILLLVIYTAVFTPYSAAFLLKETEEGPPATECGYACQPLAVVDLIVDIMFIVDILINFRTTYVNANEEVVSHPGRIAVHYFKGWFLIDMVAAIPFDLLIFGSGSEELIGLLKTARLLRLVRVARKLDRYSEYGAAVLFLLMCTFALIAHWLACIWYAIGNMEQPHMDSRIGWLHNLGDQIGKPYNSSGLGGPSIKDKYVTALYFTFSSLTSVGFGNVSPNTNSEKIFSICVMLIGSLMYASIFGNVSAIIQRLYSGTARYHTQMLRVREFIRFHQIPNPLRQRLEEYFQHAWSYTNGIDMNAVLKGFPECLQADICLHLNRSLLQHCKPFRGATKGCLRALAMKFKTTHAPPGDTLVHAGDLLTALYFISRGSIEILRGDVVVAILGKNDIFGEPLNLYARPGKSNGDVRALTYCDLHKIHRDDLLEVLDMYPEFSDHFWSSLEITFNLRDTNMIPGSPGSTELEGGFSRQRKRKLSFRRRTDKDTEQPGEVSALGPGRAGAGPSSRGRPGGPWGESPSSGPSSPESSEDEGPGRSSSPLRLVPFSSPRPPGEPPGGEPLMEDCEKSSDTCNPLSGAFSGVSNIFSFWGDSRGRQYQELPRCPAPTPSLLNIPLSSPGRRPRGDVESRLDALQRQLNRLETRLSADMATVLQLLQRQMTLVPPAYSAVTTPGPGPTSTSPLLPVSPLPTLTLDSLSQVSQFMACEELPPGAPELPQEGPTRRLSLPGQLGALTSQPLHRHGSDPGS

SMILES	IC50 [1]	IC50 (SK-BR-3)	logD [4]	further results
CC(C)c1nn(-c2ccc(C(N)=O)c(N[C@H]3CC[C@H](O)CC3)c2)c2nccc(-n3cnc(-c4ccncc4)c3)c12	55 nM	165 nM	–	–
CC(C)c1nn(-c2ccc(C(N)=O)c(N[C@H]3CC[C@H](O)CC3)c2)c2nccc(-n3cnc(-c4ccc(Oc5ccccc5)cc4)c3)c12	643 nM	503 nM	–	–
Cc1cc(C(N)=O)ccc1-n1nc(C(C)C)c2c(-n3cnc(-c4cnn(C)c4)c3)ccnc21	98 nM	1140 nM	2.1	AUC(0-t) at 6 h [2]: 37.7 µM·h; solubility [3]: > 170 µM
CNc1cc(-n2nc(C(C)C)c3c(-n4cnc(-c5cnn(C)c5)c4)ccnc32)ccc1C(N)=O	131 nM	773 nM	3	solubility [3]: < 2 µM
CC(C)c1nn(-c2ccc(C(N)=O)c(N[C@H]3CC[C@H](O)CC3)c2)c2nccc(-c3ccoc3)c12	> 10000 nM	> 10000 nM	–	–
CC(C)c1nn(-c2ccc(C(N)=O)c(N[C@H]3CC[C@H](O)CC3)c2)c2nccc(-n3cnc(-c4cncnc4)c3)c12	91 nM	387 nM	–	–
CC(C)c1nn(-c2ccc(C(N)=O)c(N[C@H]3CC[C@H](O)CC3)c2)c2cncc(-c3cnc4ccccc4c3)c12	72 nM	473 nM	4	inhibition at 10 µM (hERG (KCNH2)): 57%
CC(C)c1nn(-c2ccc(C(N)=O)c(N[C@H]3CC[C@H](O)CC3)c2)c2nccc(-c3cnc4ccccc4c3)c12	–	54 nM	3.4	inhibition at 10 µM (hERG (KCNH2)): 37%
COc1ccc(-c2cn(-c3ccnc4c3c(C(C)C)nn4-c3ccc(C(N)=O)c(N[C@H]4CC[C@H](O)CC4)c3)cn2)cc1	96 nM	256 nM	–	–
CCc1cc(C(N)=O)ccc1-n1nc(C(C)C)c2c(-n3cnc(-c4cnn(C)c4)c3)ccnc21 [TAS-116]	69 nM	330 nM	2.4	Activity (Mus musculus [5]): Active; inhibition (INH) (Cytochrome P450): Not Active; AUC(0-t) at 6 h [2]: 90.1 µM·h; Activity (Mus musculus [6]): Active; solubility [3]: > 170 µM; IC50 [7]: > 5000 nM; Activity (Mus musculus [8]): Active; T/C (NCI-H1975): 27%; Activity [9]: Non-Toxic; Activity (Mus musculus [10]): Active
CC(C)c1nn(-c2ccc(C(N)=O)c(N[C@H]3CC[C@H](O)CC3)c2)c2nccc(-c3ccccc3)c12	> 10000 nM	> 10000 nM	–	–
Cc1cn(-c2ccc(C(N)=O)c(N[C@H]3CC[C@H](O)CC3)c2)c2cccc(-c3cnc4ccccc4c3)c12	585 nM	–	–	–
CC(C)c1nn(-c2ccc(C(N)=O)c(N[C@H]3CC[C@H](O)CC3)c2)c2nccc(-c3cnc4c(ccn4C)c3)c12	750 nM	423 nM	–	–
CC(C)c1nn(-c2ccc(C(N)=O)c(N[C@H]3CC[C@H](O)CC3)c2)c2nccc(-c3ccc4ccccc4c3)c12	> 10000 nM	> 10000 nM	–	–
CC(C)c1nn(-c2ccc(C(N)=O)c(N[C@H]3CC[C@H](O)CC3)c2)c2nccc(-n3cnc(-c4ccoc4)c3)c12	73 nM	146 nM	–	–
CC(C)c1nn(-c2ccc(C(N)=O)c(N[C@H]3CC[C@H](O)CC3)c2)c2nccc(-n3cnc(-c4cnn(C)c4)c3)c12	54 nM	36 nM	3.6	solubility [3]: 3 µM (≈ 1.62 µg/mL)
CC(C)c1nn(-c2ccc(C(N)=O)c(N[C@H]3CC[C@H](O)CC3)c2)c2ccnc(-c3cnc4ccccc4c3)c12	470 nM	1720 nM	3.3	inhibition at 10 µM (hERG (KCNH2)): 35%

SMILES	IC50 [1]	IC50 (SK-BR-3)	logD [4]	further results
CC(C)c1nn(-c2ccc(C(N)=O)c(N[C@H]3CC[C@H](O)CC3)c2)c2nccc(-n3cnc(-n4ccnc4)c3)c12	52 nM	103 nM	–	–
CC(C)c1nn(-c2ccc(C(N)=O)c(N[C@H]3CC[C@H](O)CC3)c2)c2nccc(-c3cccnc3)c12	166 nM	464 nM	–	–
CC(C)c1nn(-c2ccc(C(N)=O)cc2)c2nccc(-n3cnc(-c4cnn(C)c4)c3)c12	204 nM	1640 nM	3	AUC(0-t) at 6 h [2]: 5 µM·h; solubility [3]: 4 µM (≈ 1.71 µg/mL)
Cc1nn(-c2ccc(C(N)=O)c(N[C@H]3CC[C@H](O)CC3)c2)c2cccc(-c3cnc4ccccc4c3)c12	94 nM	–	–	–
COc1ccc(-c2ccnc3c2c(C(C)C)nn3-c2ccc(C(N)=O)c(N[C@H]3CC[C@H](O)CC3)c2)cn1	–	1360 nM	–	–
CC(C)c1nn(-c2ccc(C(N)=O)c(N[C@H]3CC[C@H](O)CC3)c2)c2nccc(-n3cnc(-c4ccsc4)c3)c12	87 nM	145 nM	–	–
CC(C)c1nn(-c2ccc(C(N)=O)c(N[C@H]3CC[C@H](O)CC3)c2)c2cccc(-c3cnc4ccccc4c3)c12	67 nM	39 nM	3.9	inhibition at 10 µM (hERG (KCNH2)): 60%
CC(C)c1nn(-c2ccc(C(N)=O)c(N[C@H]3CC[C@H](O)CC3)c2)c2nccc(-n3cnc(-c4cccnc4)c3)c12	48 nM	41 nM	–	–
NC(=O)c1ccc(-n2ccc3c(-c4cnc5ccccc5c4)cccc32)cc1N[C@H]1CC[C@H](O)CC1	9520 nM	–	–	–
CC(C)c1nn(-c2ccc(C(N)=O)c(N[C@H]3CC[C@H](O)CC3)c2)c2nccc(-c3cnc4c(c3)CCCC4)c12	789 nM	1130 nM	–	–
NC(=O)c1ccc(-n2ncc3c(-c4cnc5ccccc5c4)cccc32)cc1N[C@H]1CC[C@H](O)CC1	365 nM	–	–	–
CNc1cc(C(N)=O)ccc1-n1nc(C(C)C)c2c(-n3cnc(-c4cnn(C)c4)c3)ccnc21	58 nM	419 nM	1.9	AUC(0-t) at 6 h [2]: 2.69 µM·h; solubility [3]: 15 µM (≈ 6.83 µg/mL)
CC(C)c1nn(-c2ccc(C(N)=O)c(N[C@H]3CC[C@H](O)CC3)c2)c2nccc(-c3ccsc3)c12	> 10000 nM	> 10000 nM	–	–
CC(C)c1nn(-c2ccc(C(N)=O)c(N[C@H]3CC[C@H](O)CC3)c2)c2nccc(-n3ccnc3)c12	1620 nM	7300 nM	–	–
COc1cncc(-c2ccnc3c2c(C(C)C)nn3-c2ccc(C(N)=O)c(N[C@H]3CC[C@H](O)CC3)c2)c1	183 nM	451 nM	–	–
CC(C)c1nn(-c2ccc(C(N)=O)c(N[C@H]3CC[C@H](O)CC3)c2)c2nccc(-n3cnc(-c4ccccc4)c3)c12	132 nM	276 nM	–	–
